From PubChem BioAssay
Inconclusive results are not listed.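 Rule for the calls, unless noted: active = viability increase at or above a cutoff of the median across tested compounds plus 3 SD (cut at about 8.5% in these data, passing the limit was not always enough); inconclusive = some gains above the cutoff, reason not given; inactive = the rest.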

What was measured:
[1] = S. cerevisiae growth inhibition in permissive medium (OD615), pilot counter-assay for S. cerevisiae lifespan shortening project, permissive growth control (AID 705;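 active = growth inhibition above 25% in both replicates, a cutoff set 3 SD above the mean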); settings: OD615, 24 h, at 10 µM, hits give high values
How it was run: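 Material: engineered DeaD yeast; compound dosing: one dose 10 µM, DMSO 0.25% final; measure: yeast growth inhibition indicated by reduced 24 h OD615; detection: OD615 turbidity read; incubation: cells pre-grown 4 h, then 24 h compound exposure, 30 °C humidified; medium: permissive synthetic complete medium with raffinose and galactose carbon sources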

[2] = S. cerevisiae growth inhibition in restrictive medium, OD615, pilot screen, restrictive growth control, yeast lifespan reduction project (AID 706;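 active = growth inhibition above a set limit, 3 SD over mean compound inhibition, in both replicates, cut at about 43% in these data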;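 note: modified DeaD lifespan yeast strain shifted to restrictive glucose medium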); settings: OD615, 48 h, at 10 µM, hits give high values
How it was run: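 material = engineered S. cerevisiae DeaD strain | medium = glucose-based CSMM-D restrictive medium | times = 4 h pre-incubation, 48 h exposure at 30 °C | technique = OD615 absorbance reading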

[3] = doxorubicin toxicity protection in MRP-1 cells – H69AR cells, CellTiter-Glo, duplicate, MRP-1 activator project, pilot screen (AID 807); settings: H69AR viability with doxorubicin, CellTiter-Glo luminescence; at 10 µM; hits give high values;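 note: compound pretreatment 18-22 h then 72 h combined with doxorubicin; 0% = doxorubicin alone and 100% = vehicle without doxorubicin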
[4] = viability of HCT116 without oncogenic beta-catenin – human colon tumor cells, pilot screen (AID 823;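 active = cell viability at or below a set limit in both duplicate runs, the limit being the all-compound median minus 4 SD, cut at about 23% in these data, passing the limit was not always enough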;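 note: 0% = wells killed by 20 µM Hyamine and 100% = untreated DMSO cell wells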); settings: HCT116 beta-catenin knockout viability, CellTiter-Glo, 60 h; at 10 µM; hits give low values
[5] = viability of PTEN-null HCT116 cells – cell-based, HCT116 clonal line, CellTiter-Glo, pilot screen (AID 824;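 active = viability at or below 27.92% in each of two runs, the all-compound median minus 4 SD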;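 note: 0% = 20 µM Hyamine control and 100% = vehicle cell control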); settings: HCT116 PTEN-deleted viability, 60 h, at 10 µM, hits give low values
[6] = RAM pathway blockade in budding yeast – dse1pr::URA3 reporter, 5-FOA selection, pilot screen (AID 869;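 active = inhibition over a set limit, the all-compound mean plus 3 SD, in both replicate runs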;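 note: 0% = DMSO wells with no growth and 100% = 10 µM 1-NA-PP1 with full growth; RAM network block rescues cells from 5-FOA so hits raise OD615 growth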); settings: S. cerevisiae dse1pr::URA3 5-FOA growth, OD615, 2 d; at 10 µM; hits give high values; strain carries analog-sensitive mutant Cbk1 kinase
[7] = RAM signaling pathway blockade in yeast – S. cerevisiae, Pdr1DBD-CYC8 efflux-inhibited sensitized strain, primary screen (AID 1298;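 active = RAM network inhibition above 8.4% in each of two replicates, 3 SD over the compound average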;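 note: 0% = DMSO untreated cells without growth and 100% = 10 µM 1-NA-PP1 full growth; higher means more yeast growth rescued from 5-FOA killing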); settings: S. cerevisiae cbk1-as DSE1-URA3 strain, 5-FOA growth OD615, 2 d; at 50 µM; hits give high values

CCOc1ccc(CC(=O)Nc2c(C(N)=O)oc3ccc(Br)cc23)cc1OCC
inactive: growth inhibition [1] -12% | growth inhibition [2] -15.8% | viability increase [3] -5.14% | viability [4] 61% | viability [5] 45% | inhibition [6] 2.49% | RAM network inhibition [7] 0.56%

CC1CCN(C(=O)CSc2ccc3nnc(-c4cccc(F)c4)n3n2)CC1
inactive: growth inhibition [1] -0.835% | growth inhibition [2] -0.735% | viability increase [3] -3.12% | viability [4] 79.5% | viability [5] 81.3% | inhibition [6] 0.67% | RAM network inhibition [7] -1.03%

COc1ccccc1-n1c(CNC(=O)c2ccco2)nnc1SCC(=O)Nc1nccs1
inactive: growth inhibition [1] -0.655% | growth inhibition [2] -2.6% | viability increase [3] -5.08% | viability [4] 77.4% | viability [5] 66.2% | inhibition [6] 1.09% | RAM network inhibition [7] 1.25%

CCOC(=O)Cc1csc(NC(=O)COc2ccc(OC)cc2)n1
inactive: growth inhibition [1] -22.4% | growth inhibition [2] -8.99% | viability increase [3] -2.2% | viability [4] 97.2% | viability [5] 92.2% | inhibition [6] 1.89% | RAM network inhibition [7] 0.64%

CC1(C)Cc2c(sc3nc(-c4cccs4)n(N)c(=O)c23)CO1
inactive: growth inhibition [1] -10.5% | growth inhibition [2] 18.5% | viability increase [3] -6.5% | viability [4] 42.1% | viability [5] 45.5% | inhibition [6] 0.19% | RAM network inhibition [7] 1.7%

COc1ccc(OC)c(N(CC(=O)NCc2ccccn2)S(C)(=O)=O)c1
inactive: growth inhibition [1] -0.79% | growth inhibition [2] -6.94% | viability increase [3] -2.27% | viability [4] 98.1% | viability [5] 96.3% | inhibition [6] 1.44% | RAM network inhibition [7] 0.46%

CCOc1ccccc1C1CC(c2ccc(F)cc2)Nc2nc(N)nn21 (configuration not stated)
inactive: growth inhibition [1] -2.63% | growth inhibition [2] 6.8% | viability increase [3] 1.61% | viability [4] 89.2% | viability [5] 90.1% | inhibition [6] 0.785% | RAM network inhibition [7] 2.07%

CC1CCN(S(=O)(=O)c2ccc(NC(=O)c3cccs3)cc2)CC1
inactive: growth inhibition [1] -0.77% | growth inhibition [2] 5.38% | viability increase [3] -5.18% | viability [4] 85.5% | viability [5] 75.8% | inhibition [6] 0.115% | RAM network inhibition [7] 3.83%

Cc1cnn(-c2ccc3nnc(-c4ccc(Br)cc4)n3n2)c1
inactive: growth inhibition [1] -5.48% | growth inhibition [2] -11.2% | viability increase [3] -4.96% | viability [4] 85.9% | viability [5] 84.1% | inhibition [6] 1.4% | RAM network inhibition [7] 3.52%

O=c1[nH]c(NCCCO)nc2c1C1(CCCC1)Cc1ccccc1-2
inactive: growth inhibition [1] -1.02% | growth inhibition [2] -4.91% | viability increase [3] -0.94% | viability [4] 97.1% | viability [5] 96.2% | inhibition [6] -0.175% | RAM network inhibition [7] 6.67%

CCCCN=C(C)c1c(O)c2ccccc2oc1=O
inactive: growth inhibition [1] -2.92% | growth inhibition [2] 5.07% | viability increase [3] -1.49% | viability [4] 102% | viability [5] 95.9% | inhibition [6] 0.01% | RAM network inhibition [7] -2%

Nn1c(SCc2nc3ccccc3[nH]2)nnc1-c1cccnc1
inactive: growth inhibition [1] 4.54% | growth inhibition [2] 14.9% | viability increase [3] -2.44% | viability [4] 90.2% | viability [5] 95.7% | inhibition [6] 1.13% | RAM network inhibition [7] 1.82%

COc1ccc(NC(=O)c2cc3ccccc3o2)cc1
inactive: growth inhibition [1] -7.97% | growth inhibition [2] 10.6% | viability increase [3] -4.64% | viability [4] 86.6% | viability [5] 75.8% | inhibition [6] 0.89% | RAM network inhibition [7] -1.4%

CN1C(=O)c2cccc(NC(=O)Cc3ccccc3)c2C1=O
inactive: growth inhibition [1] 1.68% | growth inhibition [2] 15.6% | viability increase [3] -1.47% | viability [4] 111% | viability [5] 91.1% | inhibition [6] 0.625% | RAM network inhibition [7] -0.88%

CC(=O)c1cccc(NC(=O)C2CCCN(S(=O)(=O)c3cccc4cccnc34)C2)c1 (configuration not stated)
inactive: growth inhibition [1] -10.5% | growth inhibition [2] -5.17% | viability increase [3] -2.34% | viability [4] 83.5% | viability [5] 73.7% | inhibition [6] 2.18% | RAM network inhibition [7] 4.5%

CCc1nnc(NC(=O)c2ccc(N3C(=O)CCC3=O)cc2)s1
inactive: growth inhibition [1] -9.63% | growth inhibition [2] -14.9% | viability increase [3] -1.98% | viability [4] 101% | viability [5] 94.7% | inhibition [6] 1.32% | RAM network inhibition [7] 2.48%

C=CCC(=O)OCC(=O)Nc1ccc(Oc2ccccc2)cc1
inactive: growth inhibition [1] 6.73% | growth inhibition [2] 5% | viability increase [3] -5.15% | viability [4] 94.2% | viability [5] 94.1% | inhibition [6] -0.25% | RAM network inhibition [7] -0.31%

Brc1ccc(C2Nc3cccc4cccc(c34)N2)o1
inactive: growth inhibition [1] -13.8% | growth inhibition [2] -9.64% | viability increase [3] -0.34% | viability [4] 85.9% | viability [5] 92.5% | inhibition [6] 2.66% | RAM network inhibition [7] 1.71%

CC(C)Oc1ccc(N2CC(C(=O)Nc3ccc4c(c3)OCO4)CC2=O)cc1 (configuration not stated)
inactive: growth inhibition [1] -13.3% | growth inhibition [2] -4.22% | viability increase [3] -0.37% | viability [4] 106% | viability [5] 99.5% | inhibition [6] 2.58% | RAM network inhibition [7] 4.96%

O=C(CSc1ccc2c(c1)OCCO2)NC(=O)NC1CCCC1
inactive: growth inhibition [1] -2.04% | growth inhibition [2] 2.58% | viability increase [3] -1.38% | viability [4] 87.7% | viability [5] 91.3% | inhibition [6] 0.535% | RAM network inhibition [7] -1.28%

Fc1ccc(Cc2nnc(-c3cccs3)o2)cc1
inactive: growth inhibition [1] -20.1% | growth inhibition [2] -0.63% | viability increase [3] 0.11% | viability [4] 104% | viability [5] 97.8% | inhibition [6] 1.93% | RAM network inhibition [7] 12.2%

Cc1ccc2nc(N3CCOCC3)c3nncn3c2c1
inactive: growth inhibition [1] -6.37% | growth inhibition [2] 3.97% | viability increase [3] -2.43% | viability [4] 106% | viability [5] 96.1% | inhibition [6] 0.915% | RAM network inhibition [7] 1.57%

CSc1nc(C)cc(SCCO)n1
inactive: growth inhibition [1] -3.2% | growth inhibition [2] 8.15% | viability increase [3] -1.79% | viability [4] 105% | viability [5] 102% | inhibition [6] 0.695% | RAM network inhibition [7] 0.46%

CCOC(=O)C1CCN(C(=O)CN(c2cccc(OC)c2)S(=O)(=O)c2ccccc2)CC1
inactive: growth inhibition [1] -4.73% | growth inhibition [2] -0.62% | viability increase [3] -3.2% | viability [4] 92.9% | viability [5] 87.2% | inhibition [6] -0.74% | RAM network inhibition [7] 1.79%

CC(C)(C)Nc1ncnc2c1cnn2-c1ccccc1
inactive: growth inhibition [1] -3.38% | growth inhibition [2] 17.3% | viability increase [3] 2% | viability [4] 92.3% | viability [5] 90.3% | inhibition [6] 1.31% | RAM network inhibition [7] -2.37%

Cc1c2cn[nH]c(=O)c2c(C)n1Cc1ccc(F)cc1
inactive: growth inhibition [1] -17.7% | growth inhibition [2] -15% | viability increase [3] -3.21% | viability [4] 90.7% | viability [5] 98.5% | inhibition [6] 1.83% | RAM network inhibition [7] 5.11%

CCOC(=O)N1CCN(C(=O)Cc2ccc(Cl)cc2)CC1
inactive: growth inhibition [1] 3.9% | growth inhibition [2] -5.01% | viability increase [3] -1.27% | viability [4] 99.2% | viability [5] 95.3% | inhibition [6] 2.03% | RAM network inhibition [7] 6.67%

Cn1c(/N=C/c2cccs2)nc2ccccc21
inactive: growth inhibition [1] -8.72% | growth inhibition [2] -5.94% | viability increase [3] -2.39% | viability [4] 93.9% | viability [5] 94.8% | inhibition [6] 2.46% | RAM network inhibition [7] 1.77%

CCOCCCNC(=O)C(NC(=O)CC1NC(=O)NC1=O)c1ccc(Cl)cc1 (configuration not stated)
inactive: growth inhibition [1] -4.46% | growth inhibition [2] 1.68% | viability increase [3] 0.89% | viability [4] 107% | viability [5] 96.1% | inhibition [6] 2.61% | RAM network inhibition [7] 1.81%

CCOC(=O)c1sc(NC(=O)c2ccc(Cl)s2)cc1C
inactive: growth inhibition [1] -0.47% | growth inhibition [2] -4.72% | viability increase [3] 0.81% | viability [4] 105% | viability [5] 94.9% | inhibition [6] 2.33% | RAM network inhibition [7] 5.22%

CCN(CC)CCCNc1nc2ccccc2[nH]1
inactive: growth inhibition [1] -4% | growth inhibition [2] -5.4% | viability increase [3] -0.63% | viability [4] 99% | viability [5] 98.3% | inhibition [6] 0.52% | RAM network inhibition [7] 4.31%

CC(C)(C)NC(=O)C1CN(S(=O)(=O)c2ccccc2)CCN1S(=O)(=O)c1ccccc1 (configuration not stated)
inactive: growth inhibition [1] 5.33% | growth inhibition [2] -4.14% | viability increase [3] -1.07% | viability [4] 97.3% | viability [5] 97.1% | inhibition [6] 2.74% | RAM network inhibition [7] 2.81%

Nc1c(S(=O)(=O)c2ccccc2)c2nc3ccccc3nc2n1/N=C/c1ccco1
inactive: growth inhibition [1] -7.84% | growth inhibition [2] -8.93% | viability increase [3] -5.63% | viability [4] 51.5% | viability [5] 52% | inhibition [6] 2.34% | RAM network inhibition [7] 4.98%

CC(C)N(C(=O)CN(C#N)c1nc(N(C)C)nc(N(C)C)n1)c1ccccc1
inactive: growth inhibition [1] -16.1% | growth inhibition [2] -7.49% | viability increase [3] -2.51% | viability [4] 100% | viability [5] 106% | inhibition [6] 2.33% | RAM network inhibition [7] 4.46%

O=C1C(=O)N(CCO)C(c2ccccc2)/C1=C(\O)c1ccccc1 (configuration not stated)
inactive: growth inhibition [1] -18.6% | growth inhibition [2] -8.67% | viability increase [3] 0.49% | viability [4] 99.7% | viability [5] 101% | inhibition [6] 1.29% | RAM network inhibition [7] 0.42%

CCN(CC)c1ccc(NC(=O)COc2ccc(C)cc2)cc1
inactive: growth inhibition [1] -8.23% | growth inhibition [2] -15.4% | viability increase [3] 0.42% | viability [4] 93.6% | viability [5] 85.3% | inhibition [6] 0.255% | RAM network inhibition [7] 0.45%
